Measured values as given in ChEMBL document CHEMBL4145682, “An Affinity-Based Probe for the Human Adenosine A2A Receptor” (J Med Chem, 2018).
pEC50, pKi: −log10 of the molar value. Calls of active or inactive are those of the source. No cut-off for these calls is given here.

Legend:
Adenosine receptor A2a [1] = target: T1, Adenosine receptor A2a (Homo sapiens, UniProt P29274); assay: Potency shift, difference in pKi for displacement of [3H]ZM241385 human A2AR (1 to 316 residues) expressed in Pichia pastoris SMD1168 cell membranes incubated for 0.5 hrs to pKi for displacement of [3H]ZM241385 human A2AR (1 to 316 residues) expressed in Pichia pastoris SMD1168 cell membranes incubated for 3 hrs
Adenosine receptor A2a [2] = target: T1, Adenosine receptor A2a; assay: Displacement of [3H]ZM241385 human A2AR […] expressed in […] cell membranes incubated for 0.5 hrs
How it was run: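 HEK293 cell membranes stably expressing hA2AR, 10 μg protein per tube. Buffer 25 mM Tris-HCl pH 7.4, 5 mM MgCl2, 0.1% CHAPS. [3H]ZM241385 displaced by increasing compound concentrations at 25°C for 0.5 h (standard) or 3 h. Nonspecific binding defined with 100 µM NECA. Stopped by GF/B filtration and scintillation counting. Apparent pKi, means ± SEM of three experiments in duplicate. Shift = pKi(3h) − pKi(0.5h).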

Adenosine receptor A2a [3] = target: T1, Adenosine receptor A2a; assay: Displacement of [3H]ZM241385 human A2AR (1 to 316 residues) expressed in Pichia pastoris SMD1168 cell membranes
Adenosine receptor A2a [4] = target: T1, Adenosine receptor A2a; assay: Photoaffinity labelling of N-terminal FLAG-tagged and C-terminal His-tagged human adenosine A2A receptor expressed in HEK293 cell membranes at 1 uM incubated for 1 hr by SDS PAGE and Western blot analysis based affinity-based protein labeling assay
How it was run: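 Membranes (1 mg/mL in 50 mM Tris-HCl pH 7.4) came from HEK293 transiently transfected 48 h with FLAG-hA2AR-His. Incubated with probe (0.1–3 μM) or 1% DMSO for 1 h at room temperature. Click at room temperature for 1 h, with CuSO4 added last: 4.4 μM Cy3-azide, 33 mM ascorbate, 1.1 mM THPTA, 5.6 mM CuSO4. Denatured 30 min at 37°C. Read-out: in-gel fluorescence, with anti-FLAG Western blot (~50 kDa).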

Adenosine receptor A2a [5] = target: T1, Adenosine receptor A2a; assay: Covalent binding to human A2AR (1 to 316 residues) expressed in Pichia pastoris SMD1168 cell membranes assessed as radioligand binding level pre-incubated at 1.5 to 5 nM followed by compound wash out before [3H]ZM241385 addition (reference value: 65 +/- 2%)
Adenosine receptor A2a [6] = target: T1, Adenosine receptor A2a; assay: Photoaffinity labelling of purified human A2AR (1 to 316 residues) by Western blot analysis
How it was run: (§1)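 His-tagged hA2AR (residues 1–316) from Pichia pastoris was purified by HisTrap, diluted to 0.1 mg/mL in 25 mM HEPES pH 7.5, 100 mM NaCl, 10 μM LMNG. Incubated with probe at a range of concentrations or 1% DMSO for 1 h on ice. CuAAC click on ice, 1 h: 5.6 mM CuSO4, 33 mM ascorbate, 1.1 mM THPTA, 4.4 μM Cy3-azide. Read-out: SDS-PAGE in-gel fluorescence of the ~47 kDa band, normalized to anti-His immunoblot. pEC50 fitted; three experiments.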

Adenosine receptor A2a [7] = target: T1, Adenosine receptor A2a; assay: Photoaffinity labelling of purified human A2AR (1 to 316 residues) by SDS-PAGE analaysis; how it was run: as §1
Adenosine receptor A2a [8] = target: T1, Adenosine receptor A2a; assay: Photoaffinity labelling of purified human A2AR (1 to 316 residues) by SDS-PAGE analaysis pretreated with 10 uM ZM241385 followed by compound addition at 1 uM by competitive labeling assay
How it was run: (§2)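 Purified hA2AR (0.1 mg/mL) was preincubated 1 h on ice with 10 μM competitor or 1% DMSO. Then labeled with 1 μM probe for 0.5 h on ice. CuAAC with Cy3-azide followed, then SDS-PAGE in-gel fluorescence normalized to anti-His immunoblot. Three experiments; Student's t-test.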

Adenosine receptor A2a [9] = target: T1, Adenosine receptor A2a; assay: Photoaffinity labelling of purified human A2AR (1 to 316 residues) by SDS-PAGE analaysis pretreated with 10 uM LUF7445 followed by compound addition at 1 uM by competitive labeling assay; how it was run: as §2
Homo sapiens = organism: Homo sapiens; assay: Selectivity for human A2AR (1 to 316 residues) expressed in Pichia pastoris SMD1168 cell membranes over human A3AR

T1 sequence (P29274 whole entry, the tested form may be a part): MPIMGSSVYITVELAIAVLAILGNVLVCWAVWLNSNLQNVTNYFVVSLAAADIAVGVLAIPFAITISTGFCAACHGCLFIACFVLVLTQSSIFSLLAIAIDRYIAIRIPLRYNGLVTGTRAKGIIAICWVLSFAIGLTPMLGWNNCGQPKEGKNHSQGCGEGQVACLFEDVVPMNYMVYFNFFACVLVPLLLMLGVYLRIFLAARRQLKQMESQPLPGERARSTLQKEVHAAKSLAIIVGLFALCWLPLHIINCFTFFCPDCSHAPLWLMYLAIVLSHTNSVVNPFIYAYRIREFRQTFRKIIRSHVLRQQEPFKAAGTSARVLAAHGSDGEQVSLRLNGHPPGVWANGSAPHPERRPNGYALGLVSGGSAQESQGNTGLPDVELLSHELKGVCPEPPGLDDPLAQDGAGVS

| Structure (SMILES) | fold change (FC) (Adenosine receptor A2a [1]) | pKi (Adenosine receptor A2a [2]) | inhibition (Adenosine receptor A2a [3]) | inhibition (Adenosine receptor A2a [2]) | Activity (Adenosine receptor A2a [4]) | Activity (Adenosine receptor A2a [5]) | Activity (Adenosine receptor A2a [6]) | Activity (Adenosine receptor A2a [7]) | pEC50 (Adenosine receptor A2a [7]) | Activity (Adenosine receptor A2a [8]) | Activity (Adenosine receptor A2a [9]) | Selectivity ratio (Homo sapiens) |
| --- | --- | --- | --- | --- | --- | --- | --- | --- | --- | --- | --- | --- |
| Nc1nc(NCCCNC(=O)c2ccc(S(=O)(=O)F)cc2)nc2nc(-c3ccco3)nn12 | 0.72 | 8.27 | – | – | – | – | – | – | – | – | – | – |
| Nc1nc(NCCCCCNC(=O)c2ccc(S(=O)(=O)F)cc2)nc2nc(-c3ccco3)nn12 | 0.65 | 8.56 | Dose-dependent effect | Dose-dependent effect | – | – | – | – | – | – | – | – |
| C#CCN(CCCCCNc1nc(N)n2nc(-c3ccco3)nc2n1)C(=O)c1ccc(S(=O)(=O)F)cc1 | 0.41 | 8.41 | Dose-dependent effect | – | Active | 43% | Active | Dose-dependent effect | 6.10 | inactive | inactive | < 10 |
| Nc1nc(NCCCCNC(=O)c2ccc(S(=O)(=O)F)cc2)nc2nc(-c3ccco3)nn12 | 0.85 | 8.20 | Dose-dependent effect | Dose-dependent effect | – | – | – | – | – | – | – | – |
